The array DNA melting data of Ke et al. (doi:10.1101/2024.01.08.574731)

Columns and labels:
[1] = folding enthalpy; higher = less favourable; fluorescence melt of hairpins on a sequencing array, two-state fit; conditions: sodium 0.088 M
Outline: (§1)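 In 50 mM Na-HEPES pH 8.0 containing 25 mM NaCl, hairpins from the library on a sequenced MiSeq flow cell were imaged for Cy3 fluorescence at 2.5 °C steps up to 60 °C, with Cy3 and quencher oligos annealed. After normalisation to pre-quench Cy3 and to control constructs, two-state fits with bootstrapping gave melting temperature and folding enthalpy. Four replicates were combined by inverse-variance weighting, and fitted temperatures were shifted up by 9.35 °C to match UV melts.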

[2] = melting temperature; fluorescence melt of hairpins on a sequencing array, two-state fit, raised by 9.35 °C to match UV melts; conditions: sodium 0.088 M
Outline: as §1

Row | Sequence | folding enthalpy [1] [kcal/mol] | Tm [2] [°C]
1 | GCCGTGCGAAAGCGCTGC ((.(.((....)).).)) | -19.6 | 49
2 | GCAAATGGAAACATTTGC (((((((....))))))) | -40.9 | 61.8
3 | GAACCCGAAAGGGTCTTC ((((((....)))..))) | -22.8 | 61.9
4 | GCCACGGGAAACCATGGC ((((.((....)).)))) | -47.8 | 48.6
5 | GTAACTGGAAACAGTCAC ((.((((....)))).)) | -17 | 34.8
6 | GATCTCGATCGAGATC ((((((....)))))) | -48.5 | 56.9
7 | GATCCCATGAGGGATC ((((((....)))))) | -30.3 | 61.4
8 | GCGATACCGAAAGGTCGC (((..(((....)))))) | -29.3 | 54.3
9 | GAGATCGGAAACAATCTC (((((.(....).))))) | -15.3 | 32.5
10 | GGCCTGCGAAAGCAGCC (((.(((....)))))) | -15.8 | 61.1
11 | GATCTGCTTCAGATC ((((((...)))))) | -36.6 | 48.7
12 | GCCAACGGAAACACTGGC ((((..(....)..)))) | -14 | 29.1
13 | GGTACAGGAAACTGTACC (((((((....))))))) | -44.5 | 59.3
14 | GCCAGCGAAAGCTATGGC ((((((....)))..))) | -21.4 | 55.3
15 | GCTACCCGAAAGGGAGC (((.(((....)))))) | -23.1 | 55.5
16 | CGTAAGAAATTACG (((((....))))) | -15.7 | 38.4
17 | GATCCTAGCCAGGATC ((((((....)))))) | -40.2 | 52.1
18 | GGTGTGGGAAACCACGCC ((.((((....)))).)) | -27.4 | 60.5
19 | GCGATTATTCGC ((((....)))) | -25.1 | 52.4
20 | GGATTGGCGAAAGCCTCC (((..(((....)))))) | -10.5 | 35.3
21 | GTCATCGAAAGATGTGAC ((((((....)))..))) | -13.4 | 35.7
22 | GGCAGCGAAAGCTCGGCC ((((((....)))..))) | -17.7 | 53.5
23 | GCACTAGGAAACTAGTGC (((((((....))))))) | -36.2 | 62.8

Row | Sequence | folding enthalpy [1] [kcal/mol] | Tm [2] [°C]
24 | GTAGTAGGAAACTACCAC ((.((((....)))).)) | -17.2 | 32.2
25 | GATCTGTGTCAGATC ((((((...)))))) | -34.1 | 50.6
26 | CGTGAGCGGAAACGCACG (((..(((....)))))) | -22.2 | 45.9
27 | GTTGCTGGAAACAGCAAC (((((((....))))))) | -62.8 | 65.8
28 | GGCCAAGGAAACTCGGCC ((((.((....)).)))) | -34 | 50.7
29 | GCAAGGCGAAAGCGTTGC ((((.((....)).)))) | -33.1 | 67.2
30 | GGTGACGAAAGTCTACC ((((((....))).))) | -21.4 | 49
31 | GTGGAGGGAAACTTCCGC (.(((.(....).))).) | -26.7 | 35.1
32 | GCGTGGCGAAAGCACCGC (((..((....))..))) | -31.9 | 62.2
33 | GATCGAATCTCGATC ((((((...)))))) | -38.2 | 51
34 | GATCTTCGAAAAGATC ((((((....)))))) | -24.9 | 40.5
35 | GATCTTCGCAAAGATC ((((((....)))))) | -28.3 | 45.5
36 | GCGACGTTCGC ((((...)))) | -17.3 | 48
37 | GATCCTGCACAGGATC ((((((....)))))) | -47.2 | 58.9
38 | GCGGCTGGAAACGGTCGC (((.(.(....).).))) | -43.2 | 54
39 | GTGACCGAAAGGTTACAC ((((((....)))..))) | -16.6 | 49.8
40 | GCACCAGGAAACCAGTGC ((((..(....)..)))) | -30.5 | 39
41 | GCGCCCGGAAACGGACGC (((.(((....))).))) | -47 | 66.1
42 | GACTCCCGAAAGGGTGTC (((.(((....))).))) | -33.1 | 58.3
43 | GCTCATCCGAAAGGAAGC (((..(((....)))))) | -11.2 | 29.8
44 | GATCCGCGTCGGATC ((((((...)))))) | -35.6 | 57.3
45 | GATCGCCCATGCGATC ((((((....)))))) | -36.2 | 67.6
46 | GATCATTGATATGATC ((((((....)))))) | -28 | 45.5

Row | Sequence | folding enthalpy [1] [kcal/mol] | Tm [2] [°C]
47 | GCTGAAGGAAACTTCAAC (.(((((....))))).) | -18 | 29.8
48 | GGGTCTGGAAACAGGCTC (.(.(((....))).).) | -23.2 | 39.9
49 | GCGTCTACGAAAGTACGC (((..(((....)))))) | -28.4 | 47.6
50 | GCCGTAGGAAACTACGAC (.(((((....))))).) | -18.5 | 40.8
51 | GGAGCTGGAAACAGTTCC (((.(((....))).))) | -37 | 50
52 | GCCTGGCGAAAGCAATGC ((.(.((....)).).)) | -7.84 | 26.9
53 | GATCGTCTACACGATC ((((((....)))))) | -39.8 | 53.9
54 | CGTGAGAAATCACG (((((....))))) | -25.8 | 50.8
55 | GGAGCAGGAAACTGCCCC ((.((((....)))).)) | -17.4 | 49.7
56 | GCGCCACGAAAGTGCCGC (((.(((....))).))) | -26.9 | 56.3
57 | GGGAGAGGAAACTCTCTC (.(((((....))))).) | -21.4 | 46.2
58 | CGTAACCGGAAACGGACG (((..(((....)))))) | -15.2 | 34
59 | GACAACGAAAGTTCTGTC ((((((....)))..))) | -14.7 | 27
60 | GTCCGCGGAAACACGGAC (((((.(....).))))) | -42 | 54.2
61 | GGTTCAGGAAACCGAACC (((((.(....).))))) | -26.5 | 47.8
62 | GACGGAGGAAACCCCGTC (((((.(....).))))) | -37.5 | 51.3
63 | GTACTGCGAAAGCATAC (((.(((....)))))) | -12 | 36.6
64 | GCTTCGCGAAAGCATAGC (((..((....))..))) | -14.5 | 36.3
65 | GGTGTACGAAAGTAGACC (((.(((....))).))) | -38.3 | 52.2
66 | GTCCGCGAAAGCGCCGAC ((((((....)))..))) | -11.1 | 36.9
67 | GAAATGCGAAAGCATTC (((.(((....)))))) | -10.9 | 45.6
68 | GAGATAGGAAACTGTCTC ((((.((....)).)))) | -29.5 | 41.3
69 | CGCCTACGGAAACGTGCG (((..(((....)))))) | -23.2 | 39.4

Row | Sequence | folding enthalpy [1] [kcal/mol] | Tm [2] [°C]
70 | GCACATCGAAAGATATGC (((.(((....))).))) | -30.2 | 42.9
71 | GCAGTTCCGAAAGGATGC (((..(((....)))))) | -17.8 | 36.7
72 | CGCGGAAAACTCCGCG ((((((....)))))) | -38.9 | 62
73 | GGGCATGGAAACGTGCTC (.(((.(....).))).) | -20.8 | 45
74 | GTAATGGGAAACCATTAC (((((((....))))))) | -45.5 | 53.4
75 | GGCTTCGGAAACGAAGTC (.(((((....))))).) | -30.1 | 53.5
76 | GACCTCGCGAAAGCGGTC (((..(((....)))))) | -12.3 | 42.3
77 | GCGAATCGAAAGATCCGC (((.(((....))).))) | -47 | 52.3
78 | GAACTGGGAAACTAGTTC (((((.(....).))))) | -37.9 | 42.4
79 | GACTCGCGAAAGCGTGTC (((.(((....))).))) | -27.1 | 63.3
80 | GATCTCATCGAGATC ((((((...)))))) | -36.1 | 55.8
81 | GATCCCACCAGGGATC ((((((....)))))) | -41.8 | 61.4
82 | GATCGCACTTGCGATC ((((((....)))))) | -32.3 | 69.1
83 | GATCCGCACACGGATC ((((((....)))))) | -44.5 | 59.9
84 | TCCGGGAAACCGGA (((((....))))) | -20.2 | 53.2
85 | GCTTTCGAAAGAATTAGC ((((((....)))..))) | -15.1 | 30.5
86 | GATCGAGACCTCGATC ((((((....)))))) | -44.3 | 56.7
87 | GCACGTCCGAAAGGATGC (((..(((....)))))) | -11.9 | 36.8
88 | GGGGATCGAAAGATTCCC (((.(((....))).))) | -53.6 | 57.5
89 | GAAGAGCGAAAGCTGTTC (((.(((....))).))) | -24.9 | 49.2
90 | GGGTAGCGAAAGCTCCC (((.(((....)))))) | -40.3 | 53.6
91 | GGTTAGACGAAAGTCACC (((..(((....)))))) | -6.17 | 27
92 | GTTTGTGGAAACGTAAAC ((((..(....)..)))) | -13.6 | 29.1
